Holding throughout (assay type): functional
For test [1], the system named is Enterococcus faecalis. In words: Antimicrobial activity against Enterococcus faecalis NKH6 harboring pMG2200-like and pMG2201-like plasmids after 24 hrs by agar dilution method. The note with it: NKH6, 24 h. An outline of the steps:
(§1)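 Agar dilution MICs on clinical E. faecalis isolates. Overnight Mueller-Hinton broth culture diluted 100-fold; ~5 × 10^5 cells inoculated onto Mueller-Hinton medium holding a concentration series of each drug. Incubated at 37°C and read at 24 h. Testing and interpretation follow CLSI (NCCLS) standards, with E. faecium ATCC 9790 as control strain.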
A general note: Agar dilution tests growth on a series of plates holding different concentrations.

For test [2], the system named is Enterococcus faecalis. In words: Antimicrobial activity against Enterococcus faecalis NKH12 harboring pMG2200-like and pMG2201-like plasmids after 24 hrs by agar dilution method. The note with it: NKH12, 24 h. An outline of the steps:
as §1

The test system of test [3] is Enterococcus faecalis. Put plainly: Antimicrobial activity against Enterococcus faecalis NKH11 harboring pMG2200-like plasmid after 24 hrs by agar dilution method. The conditions noted are these: NKH11, 24 h. The essentials:
as §1

In test [4] the test system is Enterococcus faecalis. In words: Antimicrobial activity against Enterococcus faecalis NKH10 harboring pMG2200-like and pMG2201-like plasmids after 24 hrs by agar dilution method. The note with it: NKH10, 24 h. An outline of the steps:
as §1

The test system of test [5] is Enterococcus faecalis. In words: Antimicrobial activity against Enterococcus faecalis NKH1 harboring pMG2200-like plasmid after 24 hrs by agar dilution method. The conditions noted are these: NKH1, 24 h. The essentials:
as §1

Test [6] deals with Enterococcus faecalis. In words: Antimicrobial activity against Enterococcus faecalis NKH3 harboring pMG2200-like and pMG2201-like plasmids after 24 hrs by agar dilution method. The conditions noted are these: NKH3, 24 h. The essentials:
as §1

Test [7] deals with Enterococcus faecalis. In words: Antimicrobial activity against Enterococcus faecalis NKH15 harboring pMG2200-like and pMG2201-like plasmids after 24 hrs by agar dilution method. The note with it: NKH15, 24 h. The essentials: as §1
Test [8] deals with Enterococcus faecalis. In words: Antimicrobial activity against Enterococcus faecalis NKH5 harboring pMG2200-like plasmid after 24 hrs by agar dilution method. The note with it: NKH5, 24 h. The essentials:
as §1

The test system of test [9] is Enterococcus faecalis. In words: Antimicrobial activity against Enterococcus faecalis NKH2 harboring pMG2200-like and pMG2201-like plasmids after 24 hrs by agar dilution method. The note with it: NKH2, 24 h. An outline of the steps: as §1
Test [10] has as its system Enterococcus faecalis. In words: Antimicrobial activity against Enterococcus faecalis NKH4 harboring pMG2200-like and pMG2201-like plasmids after 24 hrs by agar dilution method. The note with it: NKH4, 24 h. An outline of the steps: as §1
The subject of test [11] is Enterococcus faecalis. In words: Antimicrobial activity against Enterococcus faecalis NKH17 harboring pMG2200-like plasmid after 24 hrs by agar dilution method. The note with it: NKH17, 24 h. An outline of the steps: as §1
Test [12] deals with Enterococcus faecalis. In words: Antimicrobial activity against Enterococcus faecalis NKH18 harboring pMG2200-like and pMG2201-like plasmids after 24 hrs by agar dilution method. The note with it: NKH18, 24 h. An outline of the steps: as §1
Test [13] has as its system Enterococcus faecalis. Put plainly: Antimicrobial activity against Enterococcus faecalis NKH14 harboring pMG2200-like and pMG2201-like plasmids after 24 hrs by agar dilution method. The conditions noted are these: NKH14, 24 h. An outline of the steps:
as §1

Test [14] deals with Enterococcus faecalis. In words: Antimicrobial activity against Enterococcus faecalis NKH8 harboring pMG2200-like and pMG2201-like plasmids after 24 hrs by agar dilution method. The conditions noted are these: NKH8, 24 h. An outline of the steps:
as §1

Test [15] concerns Enterococcus faecalis. Put plainly: Antimicrobial activity against Enterococcus faecalis NKH7 harboring pMG2200-like plasmid after 24 hrs by agar dilution method. The note with it: NKH7, 24 h. An outline of the steps: as §1
The test system of test [16] is Enterococcus faecalis. Put plainly: Antimicrobial activity against Enterococcus faecalis NKH13 harboring pMG2200-like and pMG2201-like plasmids after 24 hrs by agar dilution method. The note with it: NKH13, 24 h. The essentials:
as §1

Test [17] concerns Enterococcus faecalis. Put plainly: Antimicrobial activity against Enterococcus faecalis NKH9 harboring pMG2200-like and pMG2201-like plasmids after 24 hrs by agar dilution method. The note with it: NKH9, 24 h. The essentials: as §1
The test system of test [18] is Enterococcus faecalis. Put plainly: Antimicrobial activity against Enterococcus faecalis NKH16 harboring pMG2200-like plasmid after 24 hrs by agar dilution method. The note with it: NKH16, 24 h. The essentials:
as §1

Molecules are shown by their SMILES. Values after ≈ are worked out from the molar mass of the structure shown.

The term MIC denotes the lowest concentration that inhibits growth of the organism. Higher therefore signals a need for much substance. Take `CC1(C)S[C@@H]2[C@H](NC(=O)[C@H](N)c3ccccc3)C(=O)N2[C@H]1C(=O)O` [AMPICILLIN]: the minimum inhibitory concentration (MIC) against Enterococcus faecalis [1], against Enterococcus faecalis [2], with Enterococcus faecalis [3], against Enterococcus faecalis [4], with Enterococcus faecalis [5] and against Enterococcus faecalis [6] was 4 µg/mL (≈ 11.4 µM) each time. Further, the MIC against Enterococcus faecalis [7], in the test on Enterococcus faecalis [8], in the test on Enterococcus faecalis [9] and against Enterococcus faecalis [10] was 4 µg/mL (≈ 11.4 µM) each time.

On to `O=C(N[C@H](CO)[C@H](O)c1ccc([N+](=O)[O-])cc1)C(Cl)Cl` [CHLORAMPHENICOL], for which the MIC was found to be 4 µg/mL (≈ 12.4 µM) against Enterococcus faecalis [11]; 8 µg/mL (≈ 24.8 µM) in the test with Enterococcus faecalis [1]; 8 µg/mL (≈ 24.8 µM) against Enterococcus faecalis [2]; 8 µg/mL (≈ 24.8 µM) in the test on Enterococcus faecalis [3]; 8 µg/mL (≈ 24.8 µM) with Enterococcus faecalis [4]; 8 µg/mL (≈ 24.8 µM) against Enterococcus faecalis [12]. Further, the MIC came to 8 µg/mL (≈ 24.8 µM) with Enterococcus faecalis [5]; 8 µg/mL (≈ 24.8 µM) against Enterococcus faecalis [13]; 8 µg/mL (≈ 24.8 µM) against Enterococcus faecalis [14]; 8 µg/mL (≈ 24.8 µM) in the test on Enterococcus faecalis [6]; 4 µg/mL (≈ 12.4 µM) against Enterococcus faecalis [15]; 8 µg/mL (≈ 24.8 µM) against Enterococcus faecalis [7]. Besides, the MIC against Enterococcus faecalis [16] worked out at 8 µg/mL (≈ 24.8 µM); against Enterococcus faecalis [8], 4 µg/mL (≈ 12.4 µM); in the test on Enterococcus faecalis [17], 8 µg/mL (≈ 24.8 µM); against Enterococcus faecalis [9], 8 µg/mL (≈ 24.8 µM); against Enterococcus faecalis [10], 8 µg/mL (≈ 24.8 µM); in the test on Enterococcus faecalis [18], 4 µg/mL (≈ 12.4 µM).

`O=C(O)c1cn(C2CC2)c2cc(N3CCNCC3)c(F)cc2c1=O` [CIPROFLOXACIN]: the MIC with Enterococcus faecalis [11], with Enterococcus faecalis [1], against Enterococcus faecalis [2], against Enterococcus faecalis [3], against Enterococcus faecalis [4] and in the test on Enterococcus faecalis [12] was 64 µg/mL (≈ 193 µM) in each case. Besides, the MIC in the test with Enterococcus faecalis [5], against Enterococcus faecalis [13], with Enterococcus faecalis [14], in the test on Enterococcus faecalis [6], with Enterococcus faecalis [15] and with Enterococcus faecalis [7] was 64 µg/mL (≈ 193 µM) each time. Further, the MIC in the test on Enterococcus faecalis [16], in the test with Enterococcus faecalis [8], against Enterococcus faecalis [17], in the test with Enterococcus faecalis [9], in the test with Enterococcus faecalis [10] and in the test with Enterococcus faecalis [18] was 64 µg/mL (≈ 193 µM) in each case.

In the case of `CC[C@H]1OC(=O)[C@H](C)[C@@H](O[C@H]2C[C@@](C)(OC)[C@@H](O)[C@H](C)O2)[C@H](C)[C@@H](O[C@@H]2O[C@H](C)C[C@H](N(C)C)[C@H]2O)[C@](C)(O)C[C@@H](C)C(=O)[C@H](C)[C@@H](O)[C@]1(C)O` [ERYTHROMYCIN], the MIC with Enterococcus faecalis [11] was 0.125 µg/mL (≈ 0.17 µM); against Enterococcus faecalis [1], above 1020 µg/mL; against Enterococcus faecalis [2] it was above 1020 µg/mL; in the test with Enterococcus faecalis [3], 0.125 µg/mL (≈ 0.17 µM); in the test with Enterococcus faecalis [4], above 1020 µg/mL; against Enterococcus faecalis [12] it was above 1020 µg/mL. Moreover, the MIC against Enterococcus faecalis [5] was 0.25 µg/mL (≈ 0.341 µM); in the test with Enterococcus faecalis [13], above 1020 µg/mL; in the test on Enterococcus faecalis [14] it was above 1020 µg/mL; against Enterococcus faecalis [6], above 1020 µg/mL; in the test with Enterococcus faecalis [15] it was 0.125 µg/mL (≈ 0.17 µM); against Enterococcus faecalis [7] it was above 1020 µg/mL. Also, the MIC was above 1020 µg/mL against Enterococcus faecalis [16]; 0.125 µg/mL (≈ 0.17 µM) against Enterococcus faecalis [8]; above 1020 µg/mL against Enterococcus faecalis [17]; above 1020 µg/mL against Enterococcus faecalis [9]; above 1020 µg/mL in the test on Enterococcus faecalis [10]; 0.125 µg/mL (≈ 0.17 µM) with Enterococcus faecalis [18].

As to `CN[C@H](CC(C)C)C(=O)N[C@H]1C(=O)N[C@@H](CC(N)=O)C(=O)N[C@H]2C(=O)N[C@H]3C(=O)N[C@H](C(=O)N[C@H](C(=O)O)c4cc(O)cc(O)c4-c4cc3ccc4O)[C@H](O)c3ccc(c(Cl)c3)Oc3cc2cc(c3O[C@@H]2O[C@H](CO)[C@@H](O)[C@H](O)[C@H]2O[C@H]2C[C@](C)(N)[C@H](O)[C@H](C)O2)Oc2ccc(cc2Cl)[C@H]1O` [VANCOMYCIN], the minimum inhibitory concentration (MIC) amounted to 32 µg/mL (≈ 22.1 µM) against Enterococcus faecalis [11]; 256 µg/mL (≈ 177 µM) against Enterococcus faecalis [2]; 256 µg/mL (≈ 177 µM) in the test with Enterococcus faecalis [4]; 128 µg/mL (≈ 88.3 µM) against Enterococcus faecalis [5]; 256 µg/mL (≈ 177 µM) with Enterococcus faecalis [13]; 256 µg/mL (≈ 177 µM) against Enterococcus faecalis [14]. For the same compound, the MIC against Enterococcus faecalis [16], with Enterococcus faecalis [17] and against Enterococcus faecalis [9] was 256 µg/mL (≈ 177 µM) throughout.

For the origin of these results see ChEMBL document CHEMBL1629622, “Isolation of VanB-type Enterococcus faecalis strains from nosocomial infections: first report of the isolation and identification of the pheromone-responsive plasmids pMG2200, Encoding VanB-type vancomycin resistance and a Bac41-type bacteriocin, and pMG2201, encoding erythromycin resistance and …” (2009).
